PMC5743405 (International Journal of Oncology, 2017)
Entries after “also recorded” stand apart in the source; their conditions may differ.

Key:
GPR120 = assay: PathHunter β-arrestin; format: cell-based; conditions: 6 μM
In short: (§1)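 Vendor-run (DiscoveRx) PathHunter enzyme fragment complementation. β-Arrestin carries the EA fragment and the receptor carries ED; recruitment restores β-gal activity, read by chemiluminescence (RLU). Agonist % activity = vehicle-subtracted RLU relative to max control ligand (gpcrMAX) or to vehicle (orphanMAX). Antagonist % inhibition = 100% × (1 − vehicle-subtracted sample RLU / vehicle-subtracted EC80 agonist control RLU).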

VIPR2 = assay: PathHunter β-arrestin; format: cell-based; conditions: 6 μM
In short: (§2)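 β-Arrestin recruitment to GPCR read by β-galactosidase fragment complementation and chemiluminescence. Agonist: % = 100 × (test − vehicle)/(max control ligand − vehicle), hit at >30% and RLU > baseline + 3 SD. Antagonist, against EC80 agonist: % inhibition = 100 × (1 − (test − vehicle)/(EC80 − vehicle)), hit at >35% and RLU < EC80 − 3 SD.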

CCKAR = assay: PathHunter β-arrestin; format: cell-based; conditions: antagonist mode, 6 μM
In short: (§3)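 β-Arrestin recruitment assay: the enzyme acceptor is fused to β-arrestin and the ED fragment to the GPCR. Recruitment restores β-galactosidase, read by chemiluminescence. % activity = 100% × (test − vehicle)/(max control ligand − vehicle). % inhibition = 100% × (1 − (test − vehicle)/(EC80 control − vehicle)). An agonist hit needs >30% activity and RLU > baseline + 3×SD. An antagonist hit needs >35% inhibition and RLU < EC80 RLU − 3×SD.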

OPRL1 = assay: PathHunter β-arrestin; format: cell-based; conditions: antagonist mode, 6 μM
In short: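 GPCR-ED fusion and β-arrestin-EA fusion; arrestin recruitment restores β-galactosidase, read by chemiluminescence. Antagonist mode uses EC80 agonist challenge. % inhibition = 100 × (1 − (test − vehicle RLU)/(EC80 control − vehicle RLU)). Hit requires >35% inhibition and mean RLU below EC80 RLU − 3 × EC80 SD.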

CALCRL-RAMP3 = assay: PathHunter β-arrestin; format: cell-based; conditions: antagonist mode, 6 μM
In short: as §3

OPRM1 = assay: PathHunter β-arrestin; format: cell-based; conditions: 6 μM
In short: as §2

NPFFR1 = assay: PathHunter β-arrestin; format: cell-based; conditions: 6 μM
In short: as §1

GPR35 = assay: PathHunter β-arrestin; format: cell-based; conditions: 6 μM
In short: as §1

MUC5B = assay: RT2 qPCR primer assay, JJ012 cells; format: cell-based, human; conditions: 1 μg/ml PRP-1; heat map, vs nontreated control, technical triplicates
In short: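 RNA extracted from treated and control JJ012 cells, checked by spectrophotometry and reverse transcribed. SYBR Green qPCR with custom primer assays on three samples in technical triplicates. Ct normalized to the average of GAPDH and ACTB. Fold change vs control by 2^−ΔΔCt, shown as a heat map of average Ct.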

GPR103 = assay: PathHunter β-arrestin; format: cell-based; conditions: 6 μM
In short: as §1

SSTR3 = assay: PathHunter β-arrestin; format: cell-based; conditions: 6 μM
In short: as §2

CX3CR1 = assay: PathHunter β-arrestin; format: cell-based; conditions: 6 μM
In short: (§4)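 Engineered cells express the receptor fused to one β-galactosidase fragment (ED) and β-arrestin fused to the complementing fragment (EA). Receptor activation recruits β-arrestin, which restores enzyme activity, and this is read by chemiluminescence (RLU). Agonist % activity is 100% × (test − vehicle)/(maximal control ligand − vehicle). Antagonist mode is challenged with an EC80 control agonist, and % inhibition is 100% × (1 − (test − vehicle)/(EC80 − vehicle)). Hits require >30% activity or >35% inhibition, plus a 3×SD RLU margin.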

PROKR1 = assay: PathHunter β-arrestin; format: cell-based; conditions: 6 μM
In short: as §2

GLP1R = assay: PathHunter β-arrestin; format: cell-based; conditions: antagonist mode, 6 μM
In short: as §1

CCR4 = assay: PathHunter β-arrestin; format: cell-based; conditions: antagonist mode, 6 μM
In short: as §4

P2RY11 = assay: PathHunter β-arrestin; format: cell-based; conditions: 6 μM
In short: as §2

NPBWR1 = assay: PathHunter β-arrestin; format: cell-based; conditions: agonist mode, 6 μM
In short: as §1

OXER1 = assay: PathHunter β-arrestin; format: cell-based; conditions: agonist mode, 6 μM
CHRM2 = assay: PathHunter β-arrestin; format: cell-based; conditions: 6 μM
In short: as §4

mTOR kinase (mTORC1) = conditions: chondrosarcoma; ref [4],[5]; cited from earlier work
[1] = ref [61]; cited from earlier work
CALCRL-RAMP2 = assay: PathHunter β-arrestin; format: cell-based; conditions: 6 μM
In short: as §3

C5L2 = assay: PathHunter β-arrestin; format: cell-based; conditions: antagonist mode, 6 μM
In short: as §3

HTR1F = assay: PathHunter β-arrestin; format: cell-based; conditions: 6 μM
In short: as §1

DRD4 = assay: PathHunter β-arrestin; format: cell-based; conditions: 6 μM
In short: as §4

LTB4R = assay: PathHunter β-arrestin; format: cell-based; conditions: agonist mode, 6 μM
In short: as §1

PTHR2 = assay: PathHunter β-arrestin; format: cell-based; conditions: antagonist mode, 6 μM
PRLHR = assay: PathHunter β-arrestin; format: cell-based; conditions: antagonist mode, 6 μM
ADRA2C = assay: PathHunter β-arrestin; format: cell-based; conditions: antagonist mode, 6 μM
In short: as §3

EDG7 = assay: PathHunter β-arrestin; format: cell-based; conditions: antagonist mode, 6 μM
In short: as §4

GPR1 = assay: PathHunter β-arrestin; format: cell-based; conditions: antagonist mode, 6 μM
In short: as §1

MCHR2 = assay: PathHunter β-arrestin; format: cell-based; conditions: 6 μM
In short: as §1

CCR6 = assay: PathHunter β-arrestin; format: cell-based; conditions: antagonist mode, 6 μM
In short: as §4

Substance: Proline rich polypeptide 1 [PRP-1]
- % Activity (GPR120; agonist mode): 1%
- % Inhibition (GPR120; antagonist mode): −6%
- % Activity (VIPR2; agonist mode): 1%
- % Inhibition (VIPR2; antagonist mode): −3%
- % Inhibition (CCKAR): −3%
- % Inhibition (OPRL1): −7%
- % Inhibition (CALCRL-RAMP3): 1%
- % Activity (OPRM1; agonist mode): 1%
- % Inhibition (OPRM1; antagonist mode): −2%
- % Activity (NPFFR1; agonist mode): 3%
- % Inhibition (NPFFR1; antagonist mode): −3%
- % Activity (GPR35; agonist mode): 1%
- % Inhibition (GPR35; antagonist mode): −6%
- gene expression (MUC5B): high expression; also recorded: the most upregulation after the treatment with 1 μg/ml
- % Activity (GPR103; agonist mode): 2%
- % Inhibition (GPR103; antagonist mode): 6%
- % Activity (SSTR3; agonist mode): 1%
- % Inhibition (SSTR3; antagonist mode): −5%
- % Activity (CX3CR1; agonist mode): 1%
- % Inhibition (CX3CR1; antagonist mode): 2%
- % Activity (PROKR1; agonist mode): 2%
- % Inhibition (PROKR1; antagonist mode): −2%
- % Inhibition (GLP1R): −9%
- % Inhibition (CCR4): 2%
- % Activity (P2RY11; agonist mode): 1%
- % Inhibition (P2RY11; antagonist mode): −12%
- % Activity (NPBWR1): 3%
- % Activity (OXER1): −2%
- % Activity (CHRM2; agonist mode): 1%
- % Inhibition (CHRM2; antagonist mode): −6%
- mTOR kinase (mTORC1) inhibition (mTOR kinase (mTORC1)): mTOR kinase (mTORC1) inhibitor in chondrosarcoma
- antibacterial properties [1]: antibacterial properties
- % Activity (CALCRL-RAMP2; agonist mode): 1%
- % Inhibition (CALCRL-RAMP2; antagonist mode): −1%
- % Inhibition (C5L2): −5%
- % Activity (HTR1F; agonist mode): 2%
- % Inhibition (HTR1F; antagonist mode): 2%
- % Activity (DRD4; agonist mode): 3%
- % Inhibition (DRD4; antagonist mode): −2%
- % Activity (LTB4R): 1%
- % Inhibition (PTHR2): −1%
- % Inhibition (PRLHR): −3%
- % Inhibition (ADRA2C): −4%
- % Inhibition (EDG7): −3%
- % Inhibition (GPR1): −5%
- % Activity (MCHR2; agonist mode): 1%
- % Inhibition (MCHR2; antagonist mode): −3%
- % Inhibition (CCR6): 2%
